Assay results reported in ChEMBL document CHEMBL3259717, “Synthetic calanolides with bactericidal activity against replicating and nonreplicating Mycobacterium tuberculosis” (J Med Chem, 2014).
Converted amounts (≈) assume the structure as drawn.

Assays:
[1] = tested on: Mycobacterium tuberculosis; experiment: Antibacterial activity against replicating form of Mycobacterium tuberculosis MC2 6220 assessed as growth inhibition after 7 days by high-throughput screening assay; assay type: functional; details: MC2 6220, 168 h
Outline: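 Attenuated Mtb mc26220 ΔpanCDΔlysA in 7H9 with glycerol, tyloxapol, OADC, casein amino acids, 240 μg/mL L-lysine, 24 μg/mL pantothenate. Mid-log cells diluted to OD580 0.01 in 384-well plates, compound in DMSO, 7 days at 37 °C, 20% O2, 5% CO2. OD580 read; MIC90 = 90% growth inhibition vs DMSO.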

[2] = tested on: Mycobacterium tuberculosis; experiment: Antibacterial activity against non-replicating form of Mycobacterium tuberculosis MC2 6220 assessed as growth inhibition after 3 days by high-throughput screening assay; assay type: functional; details: MC2 6220, 72 h
Outline: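 Log-phase mc26220 washed in PBS/tyloxapol, resuspended in Sauton's-based NR medium (butyrate, 0.5 mM NaNO2, pH 5.0) at OD580 0.1. Compound exposure 3 days at 37 °C, 1% O2, 5% CO2. Then R medium added (5-fold dilution), 7 days outgrowth at 20% O2. OD580 read; MIC90 = 90% inhibition vs DMSO.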

[3] = Cytotoxicity against human HepG2 cells assessed as decrease in ATP signal after 2 days by CellTiter-Glo assay; assay type: cell-based; details: read-out: LD50
Outline: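 HepG2 in DMEM with 10% FBS, pyruvate, glutamine, HEPES and nonessential amino acids, seeded 3000 cells/well in 384-well plates. Compound for 2 days at 1% final DMSO. ATP read by CellTiter-Glo luminescence. LD50 = 50% drop in ATP signal vs DMSO. SI = LD50/MIC90 against replicating Mtb.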

Row | SMILES | MIC90 [1] [µg/mL] | MIC90 [2] [µg/mL] | CC50 at 48 h [3] [µg/mL]
1 | CCCc1cc(=O)oc2cc(OCc3ccccc3)c3c(c12)OC(C)(C)C=C3 | > 19 | > 19 | –
2 | CCCc1cc(=O)oc2cc(OCCCO)c3c(c12)OC(C)(C)C=C3 | > 17 | > 17 | –
3 | CCCc1cc(=O)oc2cc(OC)c3c(c12)OC(C)(C)C=C3 | > 15 | > 15 | –
4 | CCCc1cc(=O)oc2cc(NC(=O)Nc3ccc(F)cc3)c3c(c12)OC(C)(C)C=C3 | > 21 | > 21 | –
5 | CCCc1cc(=O)oc2cc(N3CCN(C(=O)Nc4ccc(OC(F)(F)F)cc4)CC3)c3c(c12)OC(C)(C)C=C3 | > 28 | > 28 | > 28
6 | CCCc1cc(=O)oc2cc(OC(C)C)c3c(c12)OC(C)(C)C=C3 | > 16 | > 16 | > 16
7 | CCCc1cc(=O)oc2cc(NCc3ccccc3)c3c(c12)OC(C)(C)C=C3 | 19 (≈ 50.6 µM) | > 19 | –
8 | CCCc1cc(=O)oc2cc(N3CCN(C(=O)NCc4ccccc4)CC3)c3c(c12)OC(C)(C)C=C3 | > 24 | > 24 | > 24
9 | CCCc1cc(=O)oc2c3c(c4c(c12)OC(C)(C)C=C4)OC(OC(C)=O)C3=O (stereo not given) | > 100 | 6 (≈ 15.6 µM) | –
10 | CCCc1cc(=O)oc2c1c(OCCN1CCOCC1)cc1oc([N+](=O)[O-])c(CO)c12 | 100 (≈ 231 µM) | 100 (≈ 231 µM) | –
11 | CCCc1cc(=O)oc2cc(OC3CCN(C(=O)NCc4ccccc4)CC3)c3c(c12)OC(C)(C)C=C3 | > 25 | > 25 | > 25
12 | CCCc1cc(=O)oc2cc(C#Cc3ccc(OC)cc3)c3c(c12)OC(C)(C)C=C3 | > 20 | > 20 | > 20
13 | CCCc1cc(=O)oc2cc(N3CCN(C(=O)Nc4ccc(OC)cc4)CC3)c3c(c12)OC(C)(C)C=C3 | > 25 | > 25 | > 25
14 | CCCc1cc(=O)oc2cc(NC(C)=O)c3c(c12)OC(C)(C)C=C3 | > 16 | > 16 | –
15 | CCCc1cc(=O)oc2cc(OC(C)=O)c3c(c12)OC(C)(C)C=C3 | > 16 | > 16 | –
16 | CCCc1cc(=O)oc2c(C(=O)CC)c(N3CCN(c4ccccn4)CC3)c3c(c12)OC(C)(C)C=C3 | > 24 | > 24 | –
17 | Cc1cc(=O)oc2cc(-c3ccc([N+](=O)[O-])o3)c3c(c12)OC(C)(C)C=C3 | > 18 | > 18 | > 18
18 | CCCc1cc(=O)oc2c1c(-c1ccc(F)cc1)cc1oc([N+](=O)[O-])cc12 | 0.7 (≈ 1.91 µM) | 18 (≈ 49 µM) | –
19 | CCCc1cc(=O)oc2cc(OC(=O)c3ccccc3)c3c(c12)OC(C)(C)C=C3 | > 20 | > 20 | –
20 | CCCc1cc(=O)oc2c(C(=O)N3CCOCC3)c(O)c3c(c12)OC(C)(C)C=C3 | > 20 | > 20 | > 20
21 | CCCc1cc(=O)oc2c3c(c4c(c12)OC(C)(C)C=C4)OC(O)C3=O (stereo not given) | > 17 | 17 (≈ 49.7 µM) | –
22 | CCCc1cc(=O)oc2cc(N3CCN(C(=O)Nc4ccccc4Oc4ccccc4)CC3)c3c(c12)OC(C)(C)C=C3 | > 28 | > 28 | > 28

Row | SMILES | MIC90 [1] [µg/mL] | MIC90 [2] [µg/mL] | CC50 at 48 h [3] [µg/mL]
23 | CCCc1cc(=O)oc2c(C(=O)O)c(O)c3c(c12)OC(C)(C)C=C3 | > 17 | > 17 | > 17
24 | CCCc1cc(=O)oc2c(C(=O)CC)c(N3CCSCC3)c3c(c12)OC(C)(C)C=C3 | > 21 | > 21 | –
25 | CCCc1cc(=O)oc2cc(OC3CCN(C(=O)Nc4ccc(F)cc4)CC3)c3c(c12)OC(C)(C)C=C3 | > 24 | > 24 | –
26 | CCCc1cc(=O)oc2cc(OCC(=O)NCCc3ccccc3)c3c(c12)OC(C)(C)C=C3 | > 22 | > 22 | –
27 | CCCc1cc(=O)oc2c1c(O)cc1oc([N+](=O)[O-])cc12 | > 14 | > 14 | –
28 | CCCc1cc(=O)oc2c3c(cc(OCCOC(=O)c4cnccn4)c12)O[C@H]([N+](=O)[O-])[C@H]3O (racemic) | < 1 | < 1 | < 1
29 | CCCC1CC(=O)Oc2c1c1c(c3oc([N+](=O)[O-])cc23)C=CC(C)(C)O1 (stereo not given) | > 18 | > 18 | –
30 | CCCc1cc(=O)oc2c3c(cc(OCCN4CCOCC4)c12)O[C@H]([N+](=O)[O-])[C@H]3C (racemic) | > 21 | > 21 | > 21
31 | CCCc1cc(=O)oc2cc(C#CCOc3ccc(F)cc3)c3c(c12)OC(C)(C)C=C3 | > 21 | > 21 | > 21
32 | CCCc1cc(=O)oc2c3c(c4cc([N+](=O)[O-])oc4c12)OC(C)CC3=O (stereo not given) | > 50 | 6 (≈ 16.8 µM) | –
33 | CCCc1cc(=O)oc2cc(Nc3ccccc3)c3c(c12)OC(C)(C)C=C3 | > 18 | > 18 | –
34 | CCCc1cc(=O)oc2c(C(=O)CC)c(N3CCN(Cc4ccc(F)cc4)CC3)c3c(c12)OC(C)(C)C=C3 | > 26 | 26 (≈ 50.1 µM) | –
35 | CCCc1cc(=O)oc2cc(OC3CCCC3)c3c(c12)OC(C)(C)C=C3 | > 23 | > 23 | > 23
36 | CCCc1cc(=O)oc2cc(N3CCN(C(=O)Nc4ccc(C(C)C)cc4)CC3)c3c(c12)OC(C)(C)C=C3 | > 26 | > 26 | > 26
37 | CCCc1cc(=O)oc2cc(NC(=O)c3ccccc3)c3c(c12)OC(C)(C)C=C3 | > 19 | > 19 | –
38 | CCCc1cc(=O)oc2cc(NCc3ccc(F)cc3)c3c(c12)OC(C)(C)C=C3 | > 20 | > 20 | –
39 | CCCc1c(F)c(=O)oc2c1c1c(c3oc([N+](=O)[O-])cc32)C=CC(C)(C)O1 | 19 (≈ 50.9 µM) | 19 (≈ 50.9 µM) | –
40 | CCCc1cc(=O)oc2cc(OCCN3CCOCC3)c3c(c12)OC(C)(C)C=C3 | 20 (≈ 50.1 µM) | > 20 | 20 (≈ 50.1 µM)
41 | CC1(C)C=Cc2c(c3c(-c4ccccc4)cc(=O)oc3c3cc([N+](=O)[O-])oc23)O1 | 2 (≈ 5.14 µM) | 19 (≈ 48.8 µM) | –
42 | CCCc1cc(=O)oc2cc(OCCc3cccs3)c3c(c12)OC(C)(C)C=C3 | > 20 | > 20 | –
43 | CCCc1cc(=O)oc2cc(N3CCN(C(=O)Nc4ccc(C#N)cc4)CC3)c3c(c12)OC(C)(C)C=C3 | > 25 | > 25 | > 25
44 | CCCc1cc(=O)oc2cc(C#Cc3ccccn3)c3c(c12)OC(C)(C)C=C3 | > 19 | > 19 | > 19

Row | SMILES | MIC90 [1] [µg/mL] | MIC90 [2] [µg/mL] | CC50 at 48 h [3] [µg/mL]
45 | CCCc1cc(=O)oc2cc(N3CCN(C(=O)NC4CCCCC4)CC3)c3c(c12)OC(C)(C)C=C3 | > 24 | > 24 | > 24
46 | CCCc1cc(=O)oc2c(C(=O)CC)c(N3CCN(c4ccc(OC)cc4)CC3)c3c(c12)OC(C)(C)C=C3 | > 26 | > 26 | –
47 | CCCc1cc(=O)oc2cc(OC3CCCCC3)c3c(c12)OC(C)(C)C=C3 | > 18 | > 18 | > 18
48 | Cc1c(Cc2ccccc2)c(=O)oc2c1c1c(c3oc([N+](=O)[O-])cc32)C=CC(C)(C)O1 | 2 (≈ 4.79 µM) | > 21 | –
49 | CCCCCCCNC(=O)N1CCN(c2cc3oc(=O)cc(CCC)c3c3c2C=CC(C)(C)O3)CC1 | > 25 | > 25 | > 25
50 | CCCc1cc(=O)oc2cc(OCC3CC3)c3c(c12)OC(C)(C)C=C3 | > 17 | > 17 | –
51 | CCCc1cc(=O)oc2c3c(c4c(c12)OC(C)(C)C=C4)OC(C)(OC(C)=O)C3=O (stereo not given) | > 20 | > 20 | –
52 | CCCc1cc(=O)oc2cc(NC(=O)c3cnccn3)c3c(c12)OC(C)(C)C=C3 | > 20 | > 20 | –
53 | CCCc1cc(=O)oc2cc(OC(=O)/C=C/c3ccccc3)c3c(c12)OC(C)(C)C=C3 | > 21 | > 21 | –
54 | CCCc1cc(=O)oc2cc(N3CCN(C(=O)Nc4ccc(F)c(Cl)c4)CC3)c3c(c12)OC(C)(C)C=C3 | > 26 | > 26 | > 26
55 | Cc1cc(=O)oc2cc(NC(=O)c3ccc([N+](=O)[O-])o3)c3c(c12)OC(C)(C)C=C3 | > 20 | > 20 | –
56 | CC1(C)C=Cc2c(c3c4c(c(=O)oc3c3cc([N+](=O)[O-])oc23)CCCC4)O1 | < 0.2 | 2 (≈ 5.44 µM) | –
57 | CCCc1cc(=O)oc2cc(NCc3cccc(F)c3)c3c(c12)OC(C)(C)C=C3 | > 20 | > 20 | –
58 | CCCc1cc(=O)oc2c1c1c(c3occc32)C=CC(C)(C)O1 | > 100 | > 100 | –
59 | CCCc1cc(=O)oc2cc(NC(=O)Nc3cccc4ccccc34)c3c(c12)OC(C)(C)C=C3 | > 23 | > 23 | –
60 | CCCc1cc(=O)oc2cc(N3CCC(O)CC3)c3c(c12)OC(C)(C)C=C3 | > 18 | > 18 | –
61 | CCCc1cc(=O)oc2cc(N3CCSCC3)c3c(c12)OC(C)(C)C=C3 | > 19 | > 19 | –
62 | CCCc1cc(=O)oc2c(C(=O)CC)c(N3CCOCC3)c3c(c12)OC(C)(C)C=C3 | > 21 | > 21 | –
63 | CCCc1cc(=O)oc2c(C(=O)CC)c(N(C)C)c3c(c12)OC(C)(C)C=C3 | > 18 | > 18 | –
64 | CCCc1cc(=O)oc2c(C(=O)CC)c(N3CCN(c4ccncc4)CC3)c3c(c12)OC(C)(C)C=C3 | > 24 | > 24 | –
